Assay: Toxicity liver stage against HepG2, at 10uM
Format: cell-based
Design: test concentration 10 uM, cell line HepG2-A16-CD81EGFP
Settings: human, HepG2-A16-CD81EGFP cells; read-out: INHIBITION
Summary of the method: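 Uninfected HepG2-A16-CD81EGFP cells, 3 × 10^3 per well, 1536-well, plated on prespotted compound at 10 μM final, parasite-free screening media added to match infected plates; puromycin 10 μM positive, DMSO 0.5% negative; run in parallel with 48 h PbLuc assay at 37 °C, 5% CO2; viability by CellTiter-Glo luminescence, normalized to controls.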

Structure (SMILES)	cytotoxicity at 10 µM [%]
CN(Cc1cc(Br)cn1C)C(=O)c1ccsc1	-10
Cc1ncc2c(n1)CN(Cc1nc(-c3ccsc3)oc1C)CC2	1.97
Cc1cc(C(=O)N2CCc3nc(N4CCCC4)nc(C)c3CC2)c(C)o1	-108
CO[C@@H]1CN(c2ccccc2)S(=O)(=O)[C@@]12CCN(Cc1cncs1)C2	5.63
Cc1cc(C(O)CCNS(=O)(=O)c2ccc(Cl)s2)c(C)o1 (centres undefined)	-3.95
COC(=O)N1CCc2ccccc2C1C(=O)NCc1nc(C)no1 (centres undefined)	3.88
CCOCc1nc(N2CCOCC2)sc1C(=O)NCCCc1ccco1	-87.3
Cc1ccc(N2CCC(Nc3ccc4nnc(C)n4n3)CC2)nc1	8.56
CN(C)S(=O)(=O)c1cccc(CNc2cc(CO)ccc2Cl)c1	5.36
CCN1CC(C(=O)NCc2nn(CC)c3ccccc23)CCC1=O (centres undefined)	-5.83
CN1CCOC[C@H]1c1nc(-c2ccccc2)c[nH]1	-7.24
O=C(NC1CC1)N1C[C@@H]2CCN(C(=O)c3cscn3)[C@@H]2C1	-0.025
CC(C)NC(=O)CC1COC2(CCN(Cc3cccs3)CC2)C1 (centres undefined)	4.57
CCOC(=O)C1CCN(C(=O)c2cnn(-c3ccccc3F)c2N)CC1	4.47
CN(C(=O)CCc1nc(C2CC2)no1)c1cc(C#N)c2ccccc2n1	0.55
O=C(NCCc1nnc2n1CCC2)NCC1(c2ccccc2F)CC1	0.833
COc1cccc2ncn(C(C)Cn3cccn3)c(=O)c12 (centres undefined)	1.37
CS(=O)(=O)c1cn[nH]c1C1CCCN(C(=O)Cn2cccn2)C1 (centres undefined)	-11.7
C[C@@H]1CN(C(=O)c2nc3ccc(Cl)cn3c2-c2ncc[nH]2)C[C@H](C)O1	-6.01
Cc1cnc(C2(C)CCN(Cc3cscn3)CC2)s1	-22.5
O=C(O)C1(Cc2cc(-c3cccc(F)c3)no2)CCOCC1	-4.97
c1ccc(C[C@H]2CN(C3CCOCC3)CC[C@H]2OCC2CC2)cc1	0.994

Structure (SMILES)	cytotoxicity at 10 µM [%]
CC(C)c1nc(O)c2nnn(C[C@@H]3CCCN(Cc4cccs4)C3)c2n1	1.76
CCS(=O)(=O)N1CCC2(CC1)CN(C(=O)N(C)C)Cc1ccccc12	2.67
O=C(NC1CCC1)C1CCC2(CN(C(=O)c3ccco3)C2)O1 (centres undefined)	-144
CS(=O)(=O)NCc1cc2n(n1)CCCN(Cc1ccc(Cl)s1)C2	2.81
Cc1cccc(N2CCN(C(=O)CCc3c(C)noc3Cl)CC2)c1	-9.73
O=S(=O)(C1CC1)N1CCO[C@@H]2CC(COCc3cccnc3)C[C@H]21 (some centres undefined)	7.01
O=C(Cc1ccccn1)N1C[C@@H](Oc2cccnc2)[C@H]2OCCC[C@H]21	7.8
O=C(c1ccco1)N1C[C@@H]2[C@@H](C1)OCC(=O)N2Cc1cccnc1	3.04
CCOc1ccc(N2CCCN=C2NC(=O)c2ccc(Cl)cc2)cc1	8.1
Cc1occc1C(=O)N1C[C@@H](C(=O)NCc2ccco2)C[C@H]2OCC[C@H]21	1.08
Cc1ccc2[nH]c(CN(C)c3cc(CN)nc(C)n3)nc2c1	1.69
CN(C)CCN1CCOCC2(CCCN(C(=O)c3cccn3C)C2)C1 (centres undefined)	4.87
Cc1nccc(-c2cccc(-c3ccn(CC4CCNC4)n3)c2)n1 (centres undefined)	10.7
COC(=O)CC(NC(=O)c1cc(OC)c2c(c1)OCCO2)c1cccs1 (centres undefined)	2.01
Cc1ccccc1CCNC(=O)N1CCCC(c2nncn2C)C1 (centres undefined)	-29.8
COCCNC(=O)NCCS(=O)(=O)N1CCN(c2cccc(C)c2)CC1	4.31
Cc1noc(C)c1NC(=O)Cn1cc(Br)ccc1=O	8.99
CN1CCCN(c2nc3c(cnn3C(C)(C)C)c(=O)[nH]2)CC1	-11.9
Cn1cc(C2CCCN2Cc2csc(C3CCCC3)n2)cn1 (centres undefined)	8.3
Cc1ccc2cnn(CCC(=O)Nc3c(C)nn(C)c3C)c2c1	-13.4
Cc1oc(-c2nc(C#N)c(NC(C)C)o2)cc1S(=O)(=O)N1CCCCC1	4.28
Cn1ncc(Cl)c1C(=O)NCCN1CCC(O)(c2ccc(F)cc2)CC1	4.71

Structure (SMILES)	cytotoxicity at 10 µM [%]
CCN(Cc1ccoc1)C(=O)Nc1ccccc1CN1CCOCC1	-14.8
CC(C)c1cc(Br)ccc1NC(=O)NC(C)(CO)CO	9.83
COc1ccc(OCCNc2cccc(C(=O)N3CCOCC3)c2)cc1	7.08
Cn1c(C2CC2)nc2c1CCN(CC(=O)Nc1nncs1)C2	-6.44
COc1c(Cl)cc(Cl)cc1CN1CCC(C(N)=O)C1 (centres undefined)	11.9
Cc1c(CN2CCCC(C(=O)c3ccc(C(C)(C)C)cc3)C2)cnn1C (centres undefined)	10.4
C=C(C)COc1ccccc1CNCCc1cc(O)nc(C)n1	-1.6
CCOc1cc(C)nc(N2CCN(C(=O)C(C)NC(C)=O)CC2)n1 (centres undefined)	-4.41
c1ccc(-c2cnc(CN(Cc3cccnc3)CC3CCCO3)o2)cc1 (centres undefined)	17.5
CCCc1nccn1-c1ccncc1	17.3
CCOCCN1CCN(CC(=O)N2CCCC2)CC1C (centres undefined)	-3.82
Cc1nc(CN2C[C@@H]3OCCN(c4ncc(F)cn4)[C@@H]3C2)cs1	-8.52
CN(C)C(=O)c1ccc2ccc(N3CCN(CC4CC4)CC3)n2c1	4.14
O=S(=O)(NCc1ccc(S(=O)(=O)N2CCCC2)s1)c1ccc(Cl)c(Cl)c1	-41.8
O=C(Cc1c(F)cccc1Cl)Nc1cccc(N2CCCC2)c1	-117
c1cnc(NCc2nnn3c2CN(CC2CC2)CCC3)nc1	-0.536
CCCc1nc(C(=O)N(C)Cc2cnn(-c3cccc(OC)c3)c2)cs1	6.39
Cc1cccc(C(=O)N2CCCC2c2c(C)n[nH]c2C)c1 (centres undefined)	8.58
Cc1cc(C(=O)N2CCCC2c2c(C)nn(C)c2C)no1 (centres undefined)	-2.57
COc1cccc2c1OCC(CNC(=O)CNC(N)=O)C2 (centres undefined)	-2.93
CN(C)C(=O)[C@H]1C[C@@H]2CCN(Cc3ccoc3)C[C@@H]2O1	-99.7
CN(C)C(=O)c1cccc(CCNS(=O)(=O)c2ccccc2)c1	-4.12

Structure (SMILES)	cytotoxicity at 10 µM [%]
COc1ccc(-c2nc(CSC3CCCCNC3=O)co2)cc1 (centres undefined)	20.9
CN(Cc1ccc([S+](C)[O-])cc1)c1ccc(Cl)cn1 (centres undefined)	8.97
Cn1ccc(C(=O)NC2CCC23CCN(C(=O)c2ccccn2)CC3)c1 (centres undefined)	-71.7
Cc1nc(CN2C(=O)CCC23CCN(Cc2ccccn2)CC3)cs1	-2.71
CCn1nnc2c1C(COCCN(C)C)CN(Cc1ccc(C)s1)C2 (centres undefined)	4.44
CN1CCCc2ccc(S(=O)(=O)NC(=O)C3CC=CC3)cc21	2.84
O=C1CC2(CCN(Cc3ccoc3)C2)CN1c1ccc2c(c1)OCO2 (centres undefined)	-6.72
COc1ccc(CNCCc2cccc(C(N)=O)c2)cc1O	8.42
Cc1c(NC(=O)c2noc3c2CCCC3)cnn1C	-5.41
Cn1c(C(=O)N2CCC(C(N)=O)C2)c(Cl)c2ccccc21 (centres undefined)	2.03
CN(C)S(=O)(=O)N1CCN(c2nccc(C(F)(F)F)n2)CC1	-7.04
CN1CCc2c1nc1c(c2N)CCC1	0.0371
COCCN1C[C@H]2[C@@H](C1)N(C(=O)COc1ccccc1)CC[C@H]2OC	-1.34
Cc1oc(-c2ccc(F)cc2F)nc1CN1C[C@@H](C)O[C@@H](C)C1	-39.9
CC(C)(C)OC(=O)NC1CCCN(Cc2cccs2)C1 (centres undefined)	-40.7
COc1cc(-c2cc(NC3CCCC3)nc3[nH]ccc23)nc(N)n1	10.2
Cn1ccnc1-c1nc(N2CCCCC2)ncc1-c1ccccc1F	12.4
Cc1ccc(CN2CCCC3(CCCCN3S(C)(=O)=O)C2)s1 (centres undefined)	-115
COc1ccc2c(c1)CCCN2Cc1nc(C)c(C)o1	4.74
Cc1ccc(CN2CCN(C(=O)CCc3nc(Cl)n[nH]3)CC2=O)cc1	-0.903
Cc1nc(CN(C)C2CCN(Cc3nc4c(F)cccc4[nH]3)C2)no1 (centres undefined)	-4.09
c1ccc(NCc2cn3c(n2)CN(Cc2nccs2)CC3)nc1	10.4

Structure (SMILES)	cytotoxicity at 10 µM [%]
Cc1nc(C)n(C2CCCN(C(=O)c3nc(C)n4ccccc34)C2)n1 (centres undefined)	-10.9
Cn1cnnc1C1CCCN(C(=O)NCc2cc[nH]n2)C1 (centres undefined)	-6.73
CCC(CC)NC(=O)c1ncn2c1CN(CC)S(=O)(=O)c1ccccc1-2	-85.1
O=C(O)c1cccc(C2CCCN(S(=O)(=O)N3CCOCC3)C2)c1 (centres undefined)	9.45
COCC1CCN(C(=O)c2cc(-c3ccco3)nc3c(Cl)cccc23)C1 (centres undefined)	1.12
Cc1cnn(C2CCCN(C(=O)c3cc(C)sc3C)C2)c1 (centres undefined)	-1.4
O=C(c1ccco1)N1CCC(CSCc2ccco2)CC1	-6.49
CC(C)C(=O)N1CCC2(CCCN(CCOc3ccccc3)C2)C1 (centres undefined)	6.71
CN(CC1CCOCC1)C1CCCN(c2ccccn2)C1 (centres undefined)	-0.48
N#Cc1ccc(CN2CCN(c3cncc(Cl)n3)CC2=O)cc1	7.55
CC(C)COC(C)C(=O)N1CCCCC1 (centres undefined)	-5.66
CC(=O)NCc1nnn2c1CN(c1ncccn1)CCC2	-107
O=C1CO[C@@H]2CN(Cc3nccs3)C[C@H]2N1Cc1ccncc1	-66.6
CCc1nnc(CS(=O)(=O)c2ccc(C)c(C)c2)n1C	0.617
Cn1ncnc1CNC1CCc2cc(Cl)ccc21 (centres undefined)	9.57
Cn1nccc1C(=O)N1CCCC2(CCN(c3ccsc3)C2=O)C1 (centres undefined)	-121
COc1ccc(-c2ccnc3nc(N4CCCCC4)[nH]c(=O)c23)cc1	5.31
CCC(C)(NCc1ncc(C(C)C)o1)c1nccs1 (centres undefined)	18.9
CCNC(=O)NC(=O)CNC(C)(CC)c1nccs1 (centres undefined)	7.93
CC(NCc1cccc2c1OCCO2)c1cc2c(cc1Br)OCCO2 (centres undefined)	3.6
COc1cc(C)ccc1OCCC(=O)N1CCCC(n2cncn2)C1 (centres undefined)	-2.69

Reference: ChEMBL document CHEMBL4513216, “Probing the Open Global Health Chemical Diversity Library for Multistage-Active Starting Points for Next-Generation Antimalarials” (ACS Infect Dis, 2020)
